In ChEMBL document CHEMBL1909504, “New series of isoniazid hydrazones linked with electron-withdrawing substituents” (Eur J Med Chem, 2011):
Converted amounts (≈) assume the structure as drawn.

How the values were obtained:
[1] = system: Mycobacterium tuberculosis; experiment: Antimycobacterial activity against Mycobacterium tuberculosis CNTC My 331/88 ATCC 27294 after 14 days; format: functional; settings: CNTC My 331/88 ATCC 27294, 336 h
Method in brief: (§1)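 Sula semi-synthetic medium at 37 °C. Compounds were dissolved in DMSO (max. 5% DMSO in water) and added to the medium at 1000, 500, 250, 125, 62, 31, 16, 8, 4, 2 and 1 μmol L⁻¹. MIC was read after 7, 14 and 21 days of incubation at 37 °C. Strains came from the Czech National Collection of Type Cultures.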

[2] = system: Mycobacterium avium; experiment: Antimycobacterial activity against Mycobacterium avium CNTC My 330/88 after 21 days; format: functional; settings: CNTC My 330/88, 504 h; method in brief: as §1
[3] = system: Mycobacterium avium; experiment: Antimycobacterial activity against Mycobacterium avium CNTC My 330/88 after 14 days; format: functional; settings: CNTC My 330/88, 336 h; method in brief: as §1
[4] = system: Mycobacterium kansasii; experiment: Antimycobacterial activity against Mycobacterium kansasii CNTC My 335/80 after 14 days; format: functional; settings: 336 h
Method in brief: (§2)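 MIC in Sula semi-synthetic medium at 37 °C. M. kansasii 6509/96 is a clinical isolate; M. kansasii CNTC My 235/80 comes from the Czech national collection. Compounds were dissolved in DMSO (max. 5% DMSO in water) and tested at 1000, 500, 250, 125, 62, 31, 16, 8, 4, 2 and 1 μmol L⁻¹. MIC was read after 7, 14 and 21 days.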

[5] = system: Mycobacterium kansasii; experiment: Antimycobacterial activity against Mycobacterium kansasii CNTC My 335/80 after 21 days; format: functional; settings: 504 h; method in brief: as §2
[6] = system: Mycobacterium kansasii; experiment: Antimycobacterial activity against Mycobacterium kansasii 6509/96 isolate after 14 days; format: functional; settings: 6509/96, 336 h; method in brief: as §2
[7] = system: Mycobacterium tuberculosis; experiment: Antimycobacterial activity against Mycobacterium tuberculosis CNTC My 331/88 ATCC 27294 after 21 days; format: functional; settings: CNTC My 331/88 ATCC 27294, 504 h; method in brief: as §1
[8] = system: Mycobacterium kansasii; experiment: Antimycobacterial activity against Mycobacterium kansasii 6509/96 isolate after 7 days; format: functional; settings: 6509/96, 168 h; method in brief: as §2
[9] = system: Mycobacterium kansasii; experiment: Antimycobacterial activity against Mycobacterium kansasii CNTC My 335/80 after 7 days; format: functional; settings: 168 h; method in brief: as §2
[10] = system: Mycobacterium kansasii; experiment: Antimycobacterial activity against Mycobacterium kansasii 6509/96 isolate after 21 days; format: functional; settings: 6509/96, 504 h; method in brief: as §2
[11] = system: HepG2; experiment: Cytotoxicity against human HepG2 cells by MTT assay; format: cell-based
Method in brief: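 MTT viability assay in RPMI-1640 without phenol red with 10% FCS and 2 mM L-glutamine, at 37 °C and 5% CO₂. HepG2 seeded at 5×10³ cells/well; fresh human PBMC at 2.0×10⁵ cells/well. After 24 h, cells were exposed overnight in serum-free medium, then given MTT (2 mg mL⁻¹) for 4 h. Formazan dissolved in DMSO, OD540 minus OD620, compared with untreated controls. IC50 taken from dose-response curves; two independent experiments, 4–8 parallels.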

Row | Compound | MIC [1] [µM] | MIC [2] [µM] | MIC [3] [µM] | MIC [4] [µM] | MIC [5] [µM] | MIC [6] [µM] | MIC [7] [µM] | MIC [8] [µM] | MIC [9] [µM] | MIC [10] [µM] | IC50 [11] [µM]
1 | O=C(N/N=C/Nc1cccc(O)c1)c1ccncc1 | 2 (≈ 0.513 µg/mL) | 500 (≈ 128 µg/mL) | 500 (≈ 128 µg/mL) | 1000 (≈ 256 µg/mL) | 1000 (≈ 256 µg/mL) | 32 (≈ 8.2 µg/mL) | 2 (≈ 0.513 µg/mL) | 16 (≈ 4.1 µg/mL) | 250 (≈ 64.1 µg/mL) | 32 (≈ 8.2 µg/mL) | –
2 | O=C(N/N=C/Nc1ccc(O)cc1)c1ccncc1 | 4 (≈ 1.03 µg/mL) | 500 (≈ 128 µg/mL) | 500 (≈ 128 µg/mL) | 500 (≈ 128 µg/mL) | 500 (≈ 128 µg/mL) | 62.5 (≈ 16 µg/mL) | 8 (≈ 2.05 µg/mL) | 32 (≈ 8.2 µg/mL) | 250 (≈ 64.1 µg/mL) | 62.5 (≈ 16 µg/mL) | –
3 | COc1cccc(N/C=N/NC(=O)c2ccncc2)c1 | 2 (≈ 0.541 µg/mL) | 500 (≈ 135 µg/mL) | 500 (≈ 135 µg/mL) | 500 (≈ 135 µg/mL) | 1000 (≈ 270 µg/mL) | 16 (≈ 4.32 µg/mL) | 2 (≈ 0.541 µg/mL) | 16 (≈ 4.32 µg/mL) | 250 (≈ 67.6 µg/mL) | 16 (≈ 4.32 µg/mL) | –
4 | COc1ccc(N/C=N/NC(=O)c2ccncc2)cc1 | 2 (≈ 0.541 µg/mL) | 500 (≈ 135 µg/mL) | 500 (≈ 135 µg/mL) | 500 (≈ 135 µg/mL) | 1000 (≈ 270 µg/mL) | 16 (≈ 4.32 µg/mL) | 4 (≈ 1.08 µg/mL) | 16 (≈ 4.32 µg/mL) | 250 (≈ 67.6 µg/mL) | 32 (≈ 8.65 µg/mL) | –
5 | O=C(N/N=C/Nc1ccc(C(F)(F)F)cc1)c1ccncc1 | 2 (≈ 0.617 µg/mL) | 1000 (≈ 308 µg/mL) | 500 (≈ 154 µg/mL) | 500 (≈ 154 µg/mL) | 1000 (≈ 308 µg/mL) | 32 (≈ 9.86 µg/mL) | 2 (≈ 0.617 µg/mL) | 32 (≈ 9.86 µg/mL) | 250 (≈ 77.1 µg/mL) | 32 (≈ 9.86 µg/mL) | –
6 | O=C(N/N=C/Nc1cccc(F)c1)c1ccncc1 | 1 (≈ 0.258 µg/mL) | 1000 (≈ 258 µg/mL) | 500 (≈ 129 µg/mL) | 1000 (≈ 258 µg/mL) | > 1000 | 16 (≈ 4.13 µg/mL) | 1 (≈ 0.258 µg/mL) | 16 (≈ 4.13 µg/mL) | 125 (≈ 32.3 µg/mL) | 16 (≈ 4.13 µg/mL) | –
7 | O=C(N/N=C/Nc1ccc(F)cc1)c1ccncc1 | 1 (≈ 0.258 µg/mL) | 500 (≈ 129 µg/mL) | 250 (≈ 64.6 µg/mL) | 1000 (≈ 258 µg/mL) | > 1000 | 8 (≈ 2.07 µg/mL) | 2 (≈ 0.517 µg/mL) | 8 (≈ 2.07 µg/mL) | 250 (≈ 64.6 µg/mL) | 8 (≈ 2.07 µg/mL) | –
8 | O=C(N/N=C/Nc1cccc(Cl)c1)c1ccncc1 | 1 (≈ 0.275 µg/mL) | 1000 (≈ 275 µg/mL) | 500 (≈ 137 µg/mL) | 500 (≈ 137 µg/mL) | 500 (≈ 137 µg/mL) | 16 (≈ 4.4 µg/mL) | 1 (≈ 0.275 µg/mL) | 16 (≈ 4.4 µg/mL) | 125 (≈ 34.3 µg/mL) | 16 (≈ 4.4 µg/mL) | –
9 | O=C(N/N=C/Nc1cccc(Br)c1)c1ccncc1 | 1 (≈ 0.319 µg/mL) | 500 (≈ 160 µg/mL) | 250 (≈ 79.8 µg/mL) | 1000 (≈ 319 µg/mL) | 1000 (≈ 319 µg/mL) | 8 (≈ 2.55 µg/mL) | 1 (≈ 0.319 µg/mL) | 8 (≈ 2.55 µg/mL) | 250 (≈ 79.8 µg/mL) | 16 (≈ 5.11 µg/mL) | –
10 | O=C(N/N=C/Nc1ccc(Cl)cc1O)c1ccncc1 | 2 (≈ 0.581 µg/mL) | 500 (≈ 145 µg/mL) | 250 (≈ 72.7 µg/mL) | 500 (≈ 145 µg/mL) | 500 (≈ 145 µg/mL) | 16 (≈ 4.65 µg/mL) | 4 (≈ 1.16 µg/mL) | 16 (≈ 4.65 µg/mL) | 250 (≈ 72.7 µg/mL) | 32 (≈ 9.3 µg/mL) | –
11 | O=C(N/N=C/Nc1ccc(Cl)c(Cl)c1)c1ccncc1 | 1 (≈ 0.309 µg/mL) | 250 (≈ 77.3 µg/mL) | 250 (≈ 77.3 µg/mL) | 500 (≈ 155 µg/mL) | 500 (≈ 155 µg/mL) | 16 (≈ 4.95 µg/mL) | 2 (≈ 0.618 µg/mL) | 8 (≈ 2.47 µg/mL) | 250 (≈ 77.3 µg/mL) | 16 (≈ 4.95 µg/mL) | –
12 | O=C(N/N=C/Nc1ccc(F)c(F)c1)c1ccncc1 | 2 (≈ 0.552 µg/mL) | 250 (≈ 69.1 µg/mL) | 250 (≈ 69.1 µg/mL) | 500 (≈ 138 µg/mL) | 1000 (≈ 276 µg/mL) | 16 (≈ 4.42 µg/mL) | 2 (≈ 0.552 µg/mL) | 8 (≈ 2.21 µg/mL) | 250 (≈ 69.1 µg/mL) | 32 (≈ 8.84 µg/mL) | –
13 | O=C(N/N=C/Nc1ccc(F)c(Cl)c1)c1ccncc1 | 1 (≈ 0.293 µg/mL) | 500 (≈ 146 µg/mL) | 250 (≈ 73.2 µg/mL) | 1000 (≈ 293 µg/mL) | > 1000 | 16 (≈ 4.68 µg/mL) | 2 (≈ 0.585 µg/mL) | 16 (≈ 4.68 µg/mL) | 250 (≈ 73.2 µg/mL) | 32 (≈ 9.37 µg/mL) | –
14 | O=C(N/N=C/Nc1cccc(C(F)(F)F)c1)c1ccncc1 | 1 (≈ 0.308 µg/mL) | 1000 (≈ 308 µg/mL) | 500 (≈ 154 µg/mL) | 250 (≈ 77.1 µg/mL) | 1000 (≈ 308 µg/mL) | 16 (≈ 4.93 µg/mL) | 1 (≈ 0.308 µg/mL) | 16 (≈ 4.93 µg/mL) | 125 (≈ 38.5 µg/mL) | 32 (≈ 9.86 µg/mL) | –
15 | O=C(N/N=C/Nc1ccc(Cl)cc1)c1ccncc1 | 1 (≈ 0.275 µg/mL) | 1000 (≈ 275 µg/mL) | 500 (≈ 137 µg/mL) | 250 (≈ 68.7 µg/mL) | 1000 (≈ 275 µg/mL) | 32 (≈ 8.79 µg/mL) | 1 (≈ 0.275 µg/mL) | 16 (≈ 4.4 µg/mL) | 125 (≈ 34.3 µg/mL) | 32 (≈ 8.79 µg/mL) | –
16 | O=C(N/N=C/Nc1ccc(Br)cc1)c1ccncc1 | 2 (≈ 0.638 µg/mL) | 500 (≈ 160 µg/mL) | 500 (≈ 160 µg/mL) | 250 (≈ 79.8 µg/mL) | 500 (≈ 160 µg/mL) | 32 (≈ 10.2 µg/mL) | 4 (≈ 1.28 µg/mL) | 32 (≈ 10.2 µg/mL) | 125 (≈ 39.9 µg/mL) | 32 (≈ 10.2 µg/mL) | –
17 | O=C(N/N=C/Nc1cccc([N+](=O)[O-])c1)c1ccncc1 | 2 (≈ 0.571 µg/mL) | 500 (≈ 143 µg/mL) | 250 (≈ 71.3 µg/mL) | 250 (≈ 71.3 µg/mL) | 500 (≈ 143 µg/mL) | 16 (≈ 4.56 µg/mL) | 2 (≈ 0.571 µg/mL) | 8 (≈ 2.28 µg/mL) | 125 (≈ 35.7 µg/mL) | 16 (≈ 4.56 µg/mL) | –
18 | NNC(=O)c1ccncc1 [ISONIAZID] | 1 (≈ 0.137 µg/mL) | > 250 | > 250 | > 250 | > 250 | 4 (≈ 0.549 µg/mL) | 1 (≈ 0.137 µg/mL) | 2 (≈ 0.274 µg/mL) | > 250 | 4 (≈ 0.549 µg/mL) | > 1000
